MT1-MMP act inh: MT1-MMP (human) activation inhibition; P50281; HT1080 RFP-PRO-GFP cells, GFP/RFP ratio fluorescence, overnight; percent of plate control window, DMSO zero; GFP/RFP ratio change, % at 20 µM; hit rate 0.061% among 360,000; AID 651647;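 active means GFP/RFP ratio change of at least 30% with cell ATP level not reduced by more than half and red fluorescence within 50% of control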
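Test system: HT1080 cells expressing an RFP-PRO-GFP fluorescent reporter construct / Compound dosing: single-point 20 µM compound, 1% DMSO / Schedule: cells overnight before dosing, compound overnight, 37 °C, 5% CO2 / Evaluation: GFP/RFP fluorescence ratio / Control set: DMSO and RFP-L50D-GFP cell wells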
Neddylation inh: cullin neddylation inhibition; P61081+Q13564; TR-FRET cullin neddylation, biochemical; calls only at 25 µM; hit rate 0.58% among 360,000; AID 651699; in the data active means inhibition above about 36%
proKLK7 act: proKLK7 (human) activation, primary screen. activation, % at 7 µM. purified proKLK7, EDANS-DABCYL substrate fluorescence; 100% is mature enzyme control, 0% vehicle. P49862. hit rate 0.9% among 370,000;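 active means activation above the mean of all tested compounds plus 3 SD, computed per campaign excluding outliers beyond control limits, cut at about 13% in these data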
Tn7 DDE FP: inhibitors of Tn7 peptide binding to human fibrin DD(E) | P02675 | FP displacement of FITC-Tn7 peptide from fibrin DD(E); 0% = median of compound wells per plate | inhibition, % at 8.3 µM | hit rate 0.13% among 370,000;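 active means inhibition above the mean of compounds falling within the control limits plus 3 SD of them, cut at about 14% in these data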;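 further: 0% = plate median of compound wells and 100% = 10 µM Aha-Tn7 peptide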
Target sequence (P02675 whole entry, looked up): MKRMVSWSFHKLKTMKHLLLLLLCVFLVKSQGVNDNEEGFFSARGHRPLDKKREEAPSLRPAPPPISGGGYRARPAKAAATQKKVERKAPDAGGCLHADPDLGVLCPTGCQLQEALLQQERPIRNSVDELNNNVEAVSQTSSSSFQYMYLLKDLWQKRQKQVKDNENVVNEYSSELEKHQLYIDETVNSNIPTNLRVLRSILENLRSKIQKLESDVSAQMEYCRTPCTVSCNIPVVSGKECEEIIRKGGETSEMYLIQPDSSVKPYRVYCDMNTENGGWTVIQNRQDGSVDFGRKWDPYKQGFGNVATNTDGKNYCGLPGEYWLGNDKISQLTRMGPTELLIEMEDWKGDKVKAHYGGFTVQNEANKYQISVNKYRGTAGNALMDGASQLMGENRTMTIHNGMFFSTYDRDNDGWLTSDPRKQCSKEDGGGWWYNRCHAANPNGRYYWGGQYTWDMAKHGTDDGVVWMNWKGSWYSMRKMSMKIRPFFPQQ
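assay system = human clot-derived fibrin DD(E) complex | quantity = Fibrin-DD(E) at 2 µM final | timing = 10 min preincubation, 3 h with tracer, room temperature | signal = fluorescence polarization | measure = percent inhibition | benchmarks = high control wells with 10 µM unlabelled Aha-Tn7 peptide (full inhibition) | replicates = singlicate testing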
SKN-1 inh: C. elegans SKN-1 inhibition | inhibition, % at 21.8 µM | AID 624304 | hit rate 0.49% among 360,000 | C. elegans VP596 Pgst-4::GFP/RFP ratio, acrylamide-induced, 24 h;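 active means interference check ratio from 0.5 to 1.5 plus GFP to RFP signal ratio inhibition reaching or exceeding a fixed threshold, cut at about 30% in these data, passing the limit was not always enough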
Tn6 DDE FP: DD(E)-Tn6 binding inhibition, primary FP screen; P02675; AID 720509; Fibrin DD(E) TRITC-Tn6 fluorescence polarization displacement; inhibition, % at 8.3 µM; hit rate 0.21% among 370,000;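 active means inhibition above a per-campaign cutoff: mean of compounds within control limits plus 3 SD, cut at about 15% in these data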;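 further: 0% = median of all compound wells on the plate and 100% = blocking peptide control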
Starred values were filed as active, the others as inactive; i = inactive; / = not tested or not shown; + = active, no number. Most compounds without a hit are left out; they make up all but 2.2% or so of the library.

SMILES	MT1-MMP act inh	Neddylation inh	proKLK7 act	Tn7 DDE FP	SKN-1 inh	Tn6 DDE FP
Cc1c(C(=O)NCCC2=CCCCC2)oc2ccc(S(=O)(=O)N3CCOCC3)cc12	-7.1	i	0.5	-0.9	37.0*	-6.4
C#CC[N+](CC)(CC)CC#Cc1cccc(Cl)c1	0.5	i	0.2	-2.3	-1.3	4.2
N/C(=N\OC(=O)c1cccc(Cl)c1)c1cccnc1	-4.7	i	0.1	-7.5	42.0*	0.2
C/C(CC(=O)Nc1ccc(OCc2ccccc2)cc1)=N\NC(=O)C(=O)Nc1ccc(C)c(Cl)c1	3.3	i	-0.2	-1.4	38.2*	7.1
O=C(NCCC1=CCCCC1)c1c(O)nc2ccccn2c1=O	6.7	i	-1.8	7.3	-1.1	5.7
O=C(/C=C/Nc1ccc(Br)cc1F)c1ccccc1	-3.2	i	-0.4	-4.0	50.1*	1.5
c1ccc(OCCSc2nc3ccccc3o2)cc1	2.3	i	0.3	-0.9	38.6*	-0.3
CCCC(=O)N1CCN(c2ccc(NC(=O)c3cc4ccccc4o3)cc2Cl)CC1	-20.8	i	-0.5	-0.7	24.3	-2.9
CCc1cccc(NC(=O)COC(=O)C2COc3ccccc3O2)c1 (stereo unspecified)	-0.1	i	0.0	3.8	-2.7	0.9
O=C1c2cccnc2C(=O)N1Cc1ccccc1	0.6	i	-0.4	4.3	-2.3	1.3
COc1ccc(-c2oc3ccc(-c4ccc5c(c4)OCO5)cc3c2C#CC2(O)CCCCC2)cc1	15.0	i	-7.7	5.1	-11.3	-3.2
COc1ccc(NS(=O)(=O)c2ccc(N3CC(O)=C(c4ccccc4)C3=N)cc2)cc1	1.3	i	0.2	0.5	-2.3	-1.1
CN1/C(=C\C=N\O)C(C)(C)c2ccccc21	2.5	i	-0.2	-0.7	15.7	0.2
O=C(COc1ccc2c3c(c(=O)oc2c1)CCC3)N1CCCCC1	-2.7	i	0.4	4.3	18.4	13.4
O=C(CSc1ncnc2nc[nH]c12)c1ccc(Cl)cc1	10.0	i	0.6	-3.0	5.2	-1.1
C=C(C)COc1ccc2c(C)c(CC(=O)OC)c(=O)oc2c1C	1.6	/	/	/	0.6	/
COc1ccc(C(=O)N/N=C/C(Br)=C/c2ccccc2)cc1	-3.8	i	0.9	-1.9	0.7	-3.5
CCCNC(=O)c1cc(C2CCCN(C(=O)C3CC3)C2)on1 (stereo unspecified)	2.9	i	-0.1	2.2	9.0	1.7
CCCCCCCCCC[n+]1cccc2c3ccccc3ccc21	-15.4	+	-12.6	-5.0	-4.4	0.6
Cc1cccc(S(=O)(=O)NC(=O)C2(C)CCN2C(=O)Cc2cc(F)ccc2F)c1 (stereo unspecified)	-4.9	i	0.3	-0.2	-11.4	5.9
CSc1cccc2sc(NC(=O)C3=COCCO3)nc12	7.5	+	0.0	-0.1	16.9	8.2
CSc1nsc(SCc2ccc(F)cc2)n1	-0.1	i	-0.3	-3.9	60.5*	-0.5
O=C(CSc1ncnc2scc(-c3ccc(Cl)cc3)c12)NCc1ccc2c(c1)OCO2	-2.4	i	-0.3	-3.5	46.5*	8.8
Cc1ccc(-c2cc(-c3ccc(F)cc3)c(C#N)c(N)n2)o1	-17.3	+	2.6	6.5	-3.1	-4.6
Cn1c(=O)c2c(nc(N3CCN(c4ccccc4)CC3)n2CCCc2ccccc2)n(C)c1=O	7.7	i	0.2	-0.4	0.1	-5.6
SMILES	MT1-MMP act inh	Neddylation inh	proKLK7 act	Tn7 DDE FP	SKN-1 inh	Tn6 DDE FP
COC(=O)c1cc(CNC(=O)c2cccc(Cl)c2)ccc1OC	5.7	i	-0.4	-0.5	-2.9	3.5
CCCOC(=O)c1cc(=O)[nH]c2ccccc12	6.7	i	-0.3	5.1	36.8*	-0.2
Cc1ccc(-c2nn(-c3ccccc3)c3[nH]c(=O)c(CNCc4ccccc4)cc23)cc1	-13.2	i	-3.4	-2.2	9.3	-8.4
O=c1c2ccccc2oc2ccc(-c3ccc4[nH]ccc4c3)cc12	-3.1	i	-3.9	2.7	61.9*	-4.8
CCOC(=O)CN1C(=O)Nc2ccc(Br)cc2C1c1ccccc1 (stereo unspecified)	-3.3	i	-0.5	0.9	-10.5	-11.5
COC(=O)C1=C(C)NC2=C(C(=O)CC(C)(C)C2)C1c1cnn(C)c1C (stereo unspecified)	-3.1	+	9.8	0.8	-6.6	-9.8
O=C(CCN1C(=O)/C(=C/c2ccccc2Cl)SC1=S)Nc1ccccc1C(=O)O	2.3	i	-0.3	-2.2	39.2*	3.3
c1ccc2oc(SCc3nc4ccccc4s3)nc2c1	-0.2	i	0.0	-0.5	45.0*	4.5
COc1ccc(-c2cn(CCCOCc3ccccc3)nn2)cc1	6.1	i	0.1	-5.5	7.9	-2.7
O=S(=O)(NCCC1CC1(Cl)Cl)c1ccc(Cl)cc1 (stereo unspecified)	1.7	i	0.3	3.3	14.8	10.1
FC(F)(F)c1ccccc1Cc1c(-c2ccc(Cl)cc2)nc2ccc(Br)cn12	-3.5	i	-0.4	5.8	33.2	8.8
COc1ccc(N2C(=O)c3ccccc3NC23CCC(C)CC3)cc1 (stereo unspecified)	3.0	+	-0.2	1.6	7.2	6.2
CCN(CC)S(=O)(=O)c1ccc(NC(=O)C2COc3ccccc3O2)cc1 (stereo unspecified)	4.3	i	1.1	-4.6	10.5	4.3
CC(OC(=O)C12CC3CC(CC(O)(C3)C1)C2)C(N)=O (stereo unspecified)	2.0	i	0.4	-3.5	3.5	-0.1
Cc1cc(N2CCOCC2)nc2ccc(NC(=O)C3CCC(C)CC3)cc12 (stereo unspecified)	10.1	/	-0.3	3.7	35.2*	1.9
COc1ccc(Cc2c(-c3ccco3)nc3c(C)cc(Br)cn23)c(C)c1	-5.8	i	0.9	-3.4	48.4*	-1.5
N#CC(C#N)=Cc1ccc(OC(=O)c2ccccn2)cc1	2.1	i	0.2	-4.6	2.9	6.5
CCOC(=O)C1=C(O)c2ccccc2C(=O)/C1=C\c1ccc(C)cc1	8.5	i	/	/	47.8*	/
Brc1ccc(CSc2nnc(-c3ccco3)o2)cc1	2.7	i	0.8	2.4	94.4*	-2.8
Cc1cc([N+](=O)[O-])cc2ncccc12	-1.3	i	0.3	0.5	7.8	-2.5
Cc1cccc2cc3c(N)c(C(=O)Nc4ccc(N5CCOCC5)cc4)sc3nc12	-147.1	i	0.2	1.7	12.0	0.4
CCC(C)(C)c1nnc(NC(=O)CCC2CCCCC2)s1	4.0	i	0.4	-3.1	35.7*	-3.5

Source: PubChem BioAssay (several laboratories)
